Test results reported in ChEMBL document CHEMBL1140069, “In vitro antifungal activity of polyfunctionalized 2-(hetero)arylquinolines prepared through imino Diels-Alder reactions” (2008).
≈ marks a conversion by molar mass, not a printed value.

Columns and labels:
Format in all cases: functional
Candida albicans [1] = experiment: Antimicrobial activity against Candida albicans ATCC 10231 at 6.25 ug/ml after 24 hrs; settings: ATCC 10231, 24 h
Method in brief: (§1)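 Growth-inhibition microplate test. Strains are grown on Sabouraud-chloramphenicol agar for 48 h at 30 °C, and inoculum is added to RPMI-1640 containing compound at a final 100–6.25, with DMSO ≤2%. Each strain has a growth control (same DMSO, no compound) and a sterility control.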

Cryptococcus neoformans [2] = experiment: Antimicrobial activity against Cryptococcus neoformans IM 961951 isolate at 25 ug/ml after 48 hrs
Method in brief: (§2)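 Clinical Cryptococcus isolates kept on Sabouraud-dextrose agar slopes; inoculum 1–5 × 10³ CFU/mL. Quinoline DMSO stocks were diluted in RPMI-1640 to final 100–6.25 µg/mL, with DMSO ≤2%. An equal volume of inoculum was added (200 µL per well). Run in triplicate.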

Cryptococcus neoformans [3] = experiment: Antimicrobial activity against Cryptococcus neoformans IM 972724 isolate at 12.5 ug/ml after 48 hrs; method in brief: as §2
Candida albicans [4] = experiment: Antimicrobial activity against Candida albicans ATCC 10231 at 50 ug/ml after 24 hrs; settings: ATCC 10231, 24 h; method in brief: as §1
Cryptococcus neoformans [5] = experiment: Antimicrobial activity against Cryptococcus neoformans IM 972724 isolate at 100 ug/ml after 48 hrs; method in brief: as §2
Cryptococcus neoformans [6] = experiment: Antimicrobial activity against Cryptococcus neoformans IM 983040 isolate at 25 ug/ml after 48 hrs; method in brief: as §2
Cryptococcus neoformans [7] = experiment: Antimicrobial activity against Cryptococcus neoformans IM 031706 isolate at 12.5 ug/ml after 48 hrs
Method in brief: (§3)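 Percent growth inhibition in 96-well microplates. Compound stocks in DMSO (≤2%) were diluted in RPMI-1640 to final 100–6.25 µg/mL, and 100 µL inoculum was added (final 200 µL). Controls were a growth well (inoculum with matching DMSO, no compound) and a sterility well (no inoculum). Inhibition was calculated against growth and sterility wells.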

Cryptococcus neoformans [8] = experiment: Antimicrobial activity against Cryptococcus neoformans IM 972751 isolate at 12.5 ug/ml after 48 hrs; method in brief: as §2
Cryptococcus neoformans [9] = experiment: Antimicrobial activity against Cryptococcus neoformans IM 00319 isolate at 25 ug/ml after 48 hrs; method in brief: as §3
Cryptococcus neoformans [10] = experiment: Antimicrobial activity against Cryptococcus neoformans IM 031706 isolate at 50 ug/ml after 48 hrs; method in brief: as §3
Cryptococcus neoformans [11] = experiment: Antimicrobial activity against Cryptococcus neoformans IM 983040 isolate at 12.5 ug/ml after 48 hrs; method in brief: as §2
[12] = system: Trichophyton mentagrophytes; experiment: Antifungal activity against Trichophyton mentagrophytes ATCC 9972 after 48 hrs by broth microdilution technique; settings: ATCC 9972, 48 h
Method in brief: (§4)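 CLSI broth microdilution: M-27 A2 for yeasts and M-38 A for filamentous fungi. Medium is RPMI-1640 buffered to pH 7.0 with MOPS. Compound is diluted twofold from 250 to 0.98, final DMSO ≤2%. Inoculum is 1–5 × 10³ CFU/mL. Plates are incubated at 35 °C in a moist, dark chamber and read visually at 48 h. MIC100 is the lowest concentration giving total growth inhibition versus drug-free control.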

Cryptococcus neoformans [13] = experiment: Antimicrobial activity against Cryptococcus neoformans IM 031706 isolate at 100 ug/ml after 48 hrs; method in brief: as §3
Cryptococcus neoformans [14] = experiment: Antimicrobial activity against Cryptococcus neoformans IM 983036 isolate at 12.5 ug/ml after 48 hrs; method in brief: as §2
Cryptococcus neoformans [15] = experiment: Antimicrobial activity against Cryptococcus neoformans IM 961951 isolate at 100 ug/ml after 48 hrs; method in brief: as §3
Cryptococcus neoformans [16] = experiment: Antimicrobial activity against Cryptococcus neoformans IM 983036 isolate at 25 ug/ml after 48 hrs; method in brief: as §2
Trichophyton rubrum = experiment: Antifungal activity against Trichophyton rubrum C110 after 48 hrs by broth microdilution technique; settings: read-out: MIC; method in brief: as §4
Cryptococcus neoformans [17] = experiment: Antimicrobial activity against Cryptococcus neoformans IM 042074 isolate at 50 ug/ml after 48 hrs; method in brief: as §3
Aspergillus flavus = experiment: Antifungal activity against Aspergillus flavus ATCC 9170 after 48 hrs by broth microdilution technique; settings: ATCC 9170, 48 h; method in brief: as §4
Cryptococcus neoformans [18] = experiment: Antimicrobial activity against Cryptococcus neoformans ATCC 32264 at 100 ug/ml after 48 hrs; settings: ATCC 32264, 48 h; method in brief: as §3
Cryptococcus neoformans [19] = experiment: Antimicrobial activity against Cryptococcus neoformans IM 042074 isolate at 100 ug/ml after 48 hrs; method in brief: as §3
Cryptococcus neoformans [20] = experiment: Antimicrobial activity against Cryptococcus neoformans IM 031706 isolate at 25 ug/ml after 48 hrs; method in brief: as §3
Cryptococcus neoformans [21] = experiment: Antimicrobial activity against Cryptococcus neoformans IM 972724 isolate at 6.25 ug/ml after 48 hrs; method in brief: as §2
Cryptococcus neoformans [22] = experiment: Antifungal activity against Cryptococcus neoformans ATCC 32264 after 48 hrs by broth microdilution technique; settings: ATCC 32264, 48 h; method in brief: as §4
Cryptococcus neoformans [23] = experiment: Antimicrobial activity against Cryptococcus neoformans IM 031631 isolate at 100 ug/ml after 48 hrs; method in brief: as §3
Cryptococcus neoformans [24] = experiment: Antimicrobial activity against Cryptococcus neoformans ATCC 32264 at 50 ug/ml after 48 hrs; settings: ATCC 32264, 48 h; method in brief: as §3
Cryptococcus neoformans [25] = experiment: Antimicrobial activity against Cryptococcus neoformans IM 983040 isolate at 100 ug/ml after 48 hrs; method in brief: as §2
Cryptococcus neoformans [26] = experiment: Antimicrobial activity against Cryptococcus neoformans IM 00319 isolate at 50 ug/ml after 48 hrs; method in brief: as §3
Cryptococcus neoformans [27] = experiment: Antimicrobial activity against Cryptococcus neoformans IM 052470 isolate at 12.5 ug/ml after 48 hrs; method in brief: as §3
Candida albicans [28] = experiment: Antifungal activity against Candida albicans ATCC 10231 after 48 hrs by broth microdilution technique; settings: ATCC 10231, 48 h; method in brief: as §4
Cryptococcus neoformans [29] = experiment: Antimicrobial activity against Cryptococcus neoformans ATCC 32264 at 6.25 ug/ml after 48 hrs; settings: ATCC 32264, 48 h; method in brief: as §3
Cryptococcus neoformans [30] = experiment: Antimicrobial activity against Cryptococcus neoformans IM 052470 isolate at 6.25 ug/ml after 48 hrs; method in brief: as §3
Cryptococcus neoformans [31] = experiment: Antimicrobial activity against Cryptococcus neoformans IM 00319 isolate at 100 ug/ml after 48 hrs; method in brief: as §3
Cryptococcus neoformans [32] = experiment: Antimicrobial activity against Cryptococcus neoformans IM 031631 isolate at 6.25 ug/ml after 48 hrs; method in brief: as §3
Candida albicans [33] = experiment: Antimicrobial activity against Candida albicans ATCC 10231 at 12.5 ug/ml after 24 hrs; settings: ATCC 10231, 24 h; method in brief: as §1
Nannizzia gypsea = experiment: Antifungal activity against Microsporum gypseum C115 after 48 hrs by broth microdilution technique; method in brief: as §4
Cryptococcus neoformans [34] = experiment: Antimicrobial activity against Cryptococcus neoformans IM 983040 isolate at 50 ug/ml after 48 hrs; method in brief: as §2
Aspergillus fumigatus = experiment: Antifungal activity against Aspergillus fumigatus ATTC 26934 after 48 hrs by broth microdilution technique; method in brief: as §4
Cryptococcus neoformans [35] = experiment: Antimicrobial activity against Cryptococcus neoformans IM 972724 isolate at 50 ug/ml after 48 hrs; method in brief: as §2
Cryptococcus neoformans [36] = experiment: Antimicrobial activity against Cryptococcus neoformans IM 00319 isolate at 6.25 ug/ml after 48 hrs; method in brief: as §3
Saccharomyces cerevisiae = experiment: Antifungal activity against Saccharomyces cerevisiae ATCC 9763 after 48 hrs by broth microdilution technique; settings: ATCC 9763, 48 h; method in brief: as §4
Cryptococcus neoformans [37] = experiment: Antimicrobial activity against Cryptococcus neoformans IM 972724 isolate at 25 ug/ml after 48 hrs; method in brief: as §2
Candida albicans [38] = experiment: Antimicrobial activity against Candida albicans ATCC 10231 at 100 ug/ml after 24 hrs; settings: ATCC 10231, 24 h; method in brief: as §1

MIC [12]: 25 µg/mL (≈ 113 µM)
MIC (Trichophyton rubrum): 25 µg/mL (≈ 113 µM)
MIC (Aspergillus flavus): 100 µg/mL (≈ 454 µM)
MIC (Cryptococcus neoformans [22]): 25 µg/mL (≈ 113 µM)
MIC (Candida albicans [28]): 100 µg/mL (≈ 454 µM)
MIC (Nannizzia gypsea): 25 µg/mL (≈ 113 µM)
MIC (Aspergillus fumigatus): 50 µg/mL (≈ 227 µM)
MIC (Saccharomyces cerevisiae): 50 µg/mL (≈ 227 µM)
SMILES: Cc1cc(-c2ccncc2)nc2ccccc12
inhibition at 6.25 µg/mL (Candida albicans [1]): 19%
inhibition at 25 µg/mL (Cryptococcus neoformans [2]): 78%
inhibition at 12.5 µg/mL (Cryptococcus neoformans [3]): 0%
inhibition at 50 µg/mL (Candida albicans [4]): 73%
inhibition at 100 µg/mL (Cryptococcus neoformans [5]): 74%
inhibition at 25 µg/mL (Cryptococcus neoformans [6]): 12%
inhibition at 12.5 µg/mL (Cryptococcus neoformans [7]): 41%
inhibition at 12.5 µg/mL (Cryptococcus neoformans [8]): 0%
inhibition at 25 µg/mL (Cryptococcus neoformans [9]): 52%
inhibition at 50 µg/mL (Cryptococcus neoformans [10]): 69%
inhibition at 12.5 µg/mL (Cryptococcus neoformans [11]): 0%
inhibition at 100 µg/mL (Cryptococcus neoformans [13]): 100%
inhibition at 12.5 µg/mL (Cryptococcus neoformans [14]): 20%
inhibition at 100 µg/mL (Cryptococcus neoformans [15]): 97%
inhibition at 25 µg/mL (Cryptococcus neoformans [16]): 45%
inhibition at 50 µg/mL (Cryptococcus neoformans [17]): 87%
inhibition at 100 µg/mL (Cryptococcus neoformans [18]): 100%
inhibition at 100 µg/mL (Cryptococcus neoformans [19]): 92%
inhibition at 25 µg/mL (Cryptococcus neoformans [20]): 57%
inhibition at 6.25 µg/mL (Cryptococcus neoformans [21]): 0%
inhibition at 100 µg/mL (Cryptococcus neoformans [23]): 100%
inhibition at 50 µg/mL (Cryptococcus neoformans [24]): 100%
inhibition at 100 µg/mL (Cryptococcus neoformans [25]): 45%
inhibition at 50 µg/mL (Cryptococcus neoformans [26]): 80%
inhibition at 12.5 µg/mL (Cryptococcus neoformans [27]): 24%
inhibition at 6.25 µg/mL (Cryptococcus neoformans [29]): 83%
inhibition at 6.25 µg/mL (Cryptococcus neoformans [30]): 0%
inhibition at 100 µg/mL (Cryptococcus neoformans [31]): 92%
inhibition at 6.25 µg/mL (Cryptococcus neoformans [32]): 12%
inhibition at 12.5 µg/mL (Candida albicans [33]): 41%
inhibition at 50 µg/mL (Cryptococcus neoformans [34]): 34%
inhibition at 50 µg/mL (Cryptococcus neoformans [35]): 23%
inhibition at 6.25 µg/mL (Cryptococcus neoformans [36]): 12%
inhibition at 25 µg/mL (Cryptococcus neoformans [37]): 8%
inhibition at 100 µg/mL (Candida albicans [38]): 100%
